Converted amounts (≈) assume the structure as drawn. The source made the active and inactive calls. Unless noted, no cut-off for these calls is given here.
Legend:
Plasmodium falciparum [1] = experiment: Antimalarial activity against chloroquine-sensitive Plasmodium falciparum D6 assessed as plasmodial LDH activity; type: functional, organism-based; details: Plasmodium falciparum, D6; read-out: IC50
Vero = experiment: Cytotoxicity against african green monkey Vero cells upto 23.8 […] by neutral dye assay; type: cell-based, Chlorocebus sabaeus
In short: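 Vero monkey kidney cells were exposed to compound up to a highest concentration of 23.8, with viability read by neutral red uptake.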

Plasmodium berghei [2] = experiment: Antimalarial activity against Plasmodium berghei blood-schizont in mouse malaria model assessed as elimination of parasitemia at 100 mg/kg, po for 4 days for 4 days measured after 7 days; type: functional, organism-based; parameters: dose 100 mg/kg
In short: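 P. berghei-infected mice, 6 per group, received compound orally once daily for 4 days at 10, 25, 50 or 100 mg/kg/day. "Active" meant all treated animals were parasitaemia-negative up to D+7. "Curative" meant complete parasite elimination with survival to D+60. Outcomes were recorded as cured/total.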

[3] = Selectivity index, ratio of IC50 for african green monkey Vero cells to IC50 for chloroquine-resistant Plasmodium falciparum W2; type: toxicity, cell-based; details: Vero cells versus Plasmodium falciparum W2, read-out: Ratio IC50
Staphylococcus aureus [4] = experiment: Antimicrobial activity against Staphylococcus aureus ATCC 29213 by CLSI method; type: functional, organism-based
[5] = Inhibition of beta-hematin formation; type: functional
Cryptococcus neoformans = experiment: Antifungal activity against Cryptococcus neoformans; type: functional, organism-based
In short: (§1)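 Yeasts and A. fumigatus were tested by broth microdilution following the NCCLS antifungal standards. The highest test concentration was 20.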

Candida albicans [6] = experiment: Antifungal activity against Candida albicans at 20 ug/ml; type: functional, organism-based
In short: (§2)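 Broth dilution antifungal testing followed the NCCLS reference method for yeasts, with 20 as the highest test concentration. MIC was the lowest concentration with no detectable growth. MFC was the lowest concentration killing the organism.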

Pseudomonas aeruginosa = experiment: Antimicrobial activity against Pseudomonas aeruginosa ATCC 27853 by CLSI method; type: functional, organism-based
In short: (§3)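 Antibacterial testing used CLSI/NCCLS broth dilution for aerobically growing bacteria, with 20 as the highest test concentration.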

[7] = tested on: Mycobacterium intracellulare; experiment: Antimicrobial activity against Mycobacterium intracellulare ATCC 23068 by Franzblau method; type: functional, organism-based
Leishmania donovani = experiment: Antileishmanial activity against Leishmania donovani promastigote by Alamar Blue assay; type: functional, organism-based
[8] = Selectivity index, ratio of IC50 for african green monkey Vero cells to IC50 for chloroquine-sensitive Plasmodium falciparum D6; type: toxicity, cell-based; details: Vero cells versus Plasmodium falciparum D6, read-out: Ratio IC50
Plasmodium berghei [9] = experiment: Antimalarial activity against Plasmodium berghei blood-schizont in mouse malaria model assessed as elimination of parasitemia at 100 mg/kg, po for 4 days for 4 days measured after 4 days; type: functional, organism-based; parameters: dose 100 mg/kg
Escherichia coli [10] = experiment: Antimicrobial activity against Escherichia coli ATCC 35218 by CLSI method; type: functional, organism-based
Aspergillus fumigatus = experiment: Antifungal activity against Aspergillus fumigatus; type: functional, organism-based; in short: as §1
Staphylococcus aureus [11] = experiment: Antimicrobial activity against methicillin-resistant Staphylococcus aureus ATCC 43300 by CLSI method; type: functional, organism-based
Plasmodium falciparum [12] = experiment: Antimalarial activity against chloroquine-resistant Plasmodium falciparum W2 assessed as plasmodial LDH activity; type: functional, organism-based; details: Plasmodium falciparum, W2; read-out: IC50
Candida albicans [13] = experiment: Fungicidal activity against Candida albicans at 20 ug/ml; type: functional, organism-based; in short: as §2
Staphylococcus aureus [14] = experiment: Bactericidal activity against methicillin-resistant Staphylococcus aureus ATCC 43300 at 20 ug/ml by CLSI method; type: functional, organism-based
In short: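 MBC is the lowest concentration that kills the organism. 20 was the highest concentration tested.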

Staphylococcus aureus [15] = experiment: Antimicrobial activity against methicillin-resistant Staphylococcus aureus ATCC 43300 at 20 ug/ml by CLSI method; type: functional, organism-based
[16] = tested on: Mycobacterium intracellulare; experiment: Antimicrobial activity against Mycobacterium intracellulare ATCC 23068 at 20 ug/ml by Franzblau method; type: functional, organism-based
Escherichia coli [17] = experiment: Bactericidal activity against Escherichia coli ATCC 35218 at 20 ug/ml by CLSI method; type: functional, organism-based; in short: as §3
[18] = tested on: Mycobacterium intracellulare; experiment: Bactericidal activity against Mycobacterium intracellulare ATCC 23068 at 20 ug/ml by Franzblau method; type: functional, organism-based
Pichia kudriavzevii [19] = experiment: Fungicidal activity against Candida krusei at 20 ug/ml; type: functional, organism-based; in short: as §2
Nakaseomyces glabratus = experiment: Antifungal activity against Candida glabrata; type: functional, organism-based; in short: as §1
Pichia kudriavzevii [20] = experiment: Antifungal activity against Candida krusei at 20 ug/ml; type: functional, organism-based; in short: as §2
[21] = Leishmania donovani, read-out: IC50

Row | SMILES | IC50 (Plasmodium falciparum [1]) | IC50 (Vero) | Activity (Plasmodium berghei [2]) | selectivity ratio [3] | Activity (Staphylococcus aureus [4]) | IC50 [5] | IC50 (Cryptococcus neoformans) | MFC (Cryptococcus neoformans) | MIC (Cryptococcus neoformans) | Activity (Candida albicans [6]) | Activity (Pseudomonas aeruginosa) | Activity [7] | IC50 (Leishmania donovani) | IC90 (Leishmania donovani) | selectivity ratio [8] | Activity (Escherichia coli [10]) | Activity (Aspergillus fumigatus) | Activity (Staphylococcus aureus [11]) | IC50 (Plasmodium falciparum [12]) | Activity (Candida albicans [13]) | also measured
1 | COc1cc(NC(C)CCCNC(=O)CC[C@H](NC(=O)[C@@H](N)CCCNC(=N)N)C(=O)O)c2nc(C(C)(C)C)ccc2c1 (stereo not given in full) | 2.3 µg/mL (≈ 3.83 µM) | Non-toxic | inactive | > 11.9 | inactive | 96 µM | 15 µg/mL (≈ 25 µM) | 20 µg/mL (≈ 33.3 µM) | 20 µg/mL (≈ 33.3 µM) | inactive | inactive | inactive | Not Active | inactive | > 10.3 | inactive | inactive | inactive | 2 µg/mL (≈ 3.33 µM) | inactive | Activity (Plasmodium berghei [9]): inactive
2 | COc1cc(NC(C)CCCNC(=O)C[C@H](NC(=O)[C@@H](N)CCCCN)C(=O)O)c2nc(C(C)(C)C)ccc2c1 (stereo not given in full) | 3.8 µg/mL (≈ 6.8 µM) | Non-toxic |  | > 8.5 |  | 131 µM | 3.5 µg/mL (≈ 6.26 µM) | 5 µg/mL (≈ 8.95 µM) | 5 µg/mL (≈ 8.95 µM) | inactive | inactive | inactive |  |  | > 6.2 |  | inactive | inactive | 2.8 µg/mL (≈ 5.01 µM) | inactive | Activity (Staphylococcus aureus [14]): inactive; Activity (Staphylococcus aureus [15]): inactive; IC90 (Leishmania donovani; Leishmania donovani): 31 µg/mL (≈ 55.5 µM); IC50 (Leishmania donovani; [21]): 9.4 µg/mL (≈ 16.8 µM); IC50 (Escherichia coli [10]): 15 µg/mL (≈ 26.8 µM); MIC (Escherichia coli [10]): 20 µg/mL (≈ 35.8 µM); Activity [16]: inactive; Activity (Escherichia coli [17]): inactive; Activity [18]: inactive
3 | COc1cc(NC(C)CCCNC(=O)C[C@@H](NC(=O)[C@H](N)CCCN)C(=O)O)c2nc(C(C)(C)C)ccc2c1 (stereo not given in full) | 2.5 µg/mL (≈ 4.59 µM) | Non-toxic |  | > 7 | inactive | > 1000 µM | 4.86 µg/mL (≈ 8.92 µM) | 10 µg/mL (≈ 18.4 µM) | 10 µg/mL (≈ 18.4 µM) | inactive | inactive | inactive | Not Active | inactive | > 9.5 | inactive | inactive | inactive | 3.4 µg/mL (≈ 6.24 µM) | inactive | Activity (Pichia kudriavzevii [19]): inactive; IC50 (Nakaseomyces glabratus): 13.7 µg/mL (≈ 25.1 µM); MFC (Nakaseomyces glabratus): 20 µg/mL (≈ 36.7 µM); MIC (Nakaseomyces glabratus): 20 µg/mL (≈ 36.7 µM); Activity (Pichia kudriavzevii [20]): inactive
4 | COc1cc(NC(C)CCCNC(=O)[C@H](CCCN)NC(=O)[C@@H](N)CCCN)c2nc(C(C)(C)C)ccc2c1 (stereo not given in full) | 2.5 µg/mL (≈ 4.6 µM) | Non-toxic | inactive | > 11.9 | inactive | 85 µM | 3.5 µg/mL (≈ 6.44 µM) | 5 µg/mL (≈ 9.2 µM) | 5 µg/mL (≈ 9.2 µM) | inactive | inactive | inactive |  | inactive | > 9.5 | inactive | inactive | inactive | 2 µg/mL (≈ 3.68 µM) | inactive | IC50 (Leishmania donovani; [21]): 20 µg/mL (≈ 36.8 µM); Activity (Plasmodium berghei [9]): inactive

— ChEMBL document CHEMBL2021883, “Amino acid, dipeptide and pseudodipeptide conjugates of ring-substituted 8-aminoquinolines: synthesis and evaluation of anti-infective, β-haematin inhibition and cytotoxic activities” (Eur J Med Chem, 2012)
